Data from ChEMBL document CHEMBL2346603, “Discovery of potent dipeptidyl peptidase IV inhibitors through pharmacophore hybridization and hit-to-lead optimization” (Bioorg Med Chem, 2013).
Calls of active or inactive are those of the source. No cut-off for these calls is given here.

Key:
[1] = Half life in Sprague-Dawley rat blood at 30 mg/kg, po by LC-MS/MS analysis; assay type: ADME, organism-based; design: dose 30 mg/kg, route oral; details: whole blood
Procedure, shortened: (§1)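 Adult male SD rats (n = 4/group) got a single dose of compound in distilled water, orally or by injection. Blood (100–200 µL) was drawn from the orbit at 11 time points over 24 h. Blood drug levels were measured by LC–MS/MS.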

[2] = Oral bioavailability in Sprague-Dawley rat at 30 mg/kg by LC-MS/MS analysis; assay type: ADME, organism-based; details: in vivo; procedure, shortened: as §1
[3] = AUC (0 to infinity) in Sprague-Dawley rat blood at 30 mg/kg, po by LC-MS/MS analysis; assay type: ADME, organism-based; design: time infinity, dose 30 mg/kg, route oral; details: whole blood; procedure, shortened: as §1
[4] = biological target: Dipeptidyl peptidase 9 (Homo sapiens) (UniProt Q86TI2); assay: Inhibition of DPP9 (unknown origin) up to 10 uM
Procedure, shortened: (§2)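 Compounds were serially diluted from DMSO into 20 mM Tris pH 7.4, 20 mM KCl, 0.1 mg/mL BSA. Enzyme was pre-incubated with compound for 10 min at ambient temperature. Reaction was started with Gly-Pro-AMC (10 µM final). Fluorescence (ex 400/em 505 nm) was read kinetically for 5–10 min or at a 10 min endpoint.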

[5] = biological target: Dipeptidyl peptidase 8 (Homo sapiens) (UniProt Q6V1X1); assay: Inhibition of DPP8 (unknown origin) up to 10 uM; procedure, shortened: as §2
[6] = Apparent clearance in Sprague-Dawley rat blood at 10 mg/kg, iv by LC-MS/MS analysis; assay type: ADME, organism-based; design: dose 10 mg/kg, route intravenous; details: whole blood, read-out: CL(app) (converted); procedure, shortened: as §1
[7] = Inhibition of CYP3A (unknown origin) up to 30 uM; assay type: ADME; details: human
[8] = Apparent volume of distribution in Sprague-Dawley rat blood at 10 mg/kg, iv by LC-MS/MS analysis; assay type: ADME, organism-based; design: dose 10 mg/kg, route intravenous; details: whole blood, read-out: Vz; procedure, shortened: as §1
[9] = Mean residence time (0 to infinity) in Sprague-Dawley rat blood at 30 mg/kg, po by LC-MS/MS analysis; assay type: ADME, organism-based; design: dose 30 mg/kg, route oral; details: whole blood; procedure, shortened: as §1

Sequence of Dipeptidyl peptidase 8 (Homo sapiens) (Q6V1X1 whole entry, looked up): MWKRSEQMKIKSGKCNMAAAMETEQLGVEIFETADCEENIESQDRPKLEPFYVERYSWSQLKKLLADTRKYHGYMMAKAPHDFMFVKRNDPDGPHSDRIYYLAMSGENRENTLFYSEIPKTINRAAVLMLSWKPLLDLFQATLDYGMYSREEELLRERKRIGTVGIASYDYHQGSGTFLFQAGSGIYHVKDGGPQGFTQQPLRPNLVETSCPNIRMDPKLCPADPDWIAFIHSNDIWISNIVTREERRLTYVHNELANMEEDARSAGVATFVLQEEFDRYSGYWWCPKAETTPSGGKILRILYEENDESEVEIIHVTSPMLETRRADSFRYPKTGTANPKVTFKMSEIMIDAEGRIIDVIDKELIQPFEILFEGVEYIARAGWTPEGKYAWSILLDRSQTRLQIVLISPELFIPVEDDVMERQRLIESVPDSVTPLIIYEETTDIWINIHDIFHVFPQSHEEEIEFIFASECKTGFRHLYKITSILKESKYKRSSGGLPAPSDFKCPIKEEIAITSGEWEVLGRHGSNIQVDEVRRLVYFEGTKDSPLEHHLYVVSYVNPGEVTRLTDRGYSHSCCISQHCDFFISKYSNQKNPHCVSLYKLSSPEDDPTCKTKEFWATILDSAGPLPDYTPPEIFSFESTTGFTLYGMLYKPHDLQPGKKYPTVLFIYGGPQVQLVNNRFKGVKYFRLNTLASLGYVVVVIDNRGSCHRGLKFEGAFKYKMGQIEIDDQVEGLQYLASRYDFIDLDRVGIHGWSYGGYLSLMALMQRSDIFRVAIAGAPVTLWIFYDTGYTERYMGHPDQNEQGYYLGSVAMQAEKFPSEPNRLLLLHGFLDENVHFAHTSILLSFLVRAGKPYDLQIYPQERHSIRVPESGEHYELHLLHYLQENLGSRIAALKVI
Sequence of Dipeptidyl peptidase 9 (Homo sapiens) (Q86TI2 2-863 limits assumed): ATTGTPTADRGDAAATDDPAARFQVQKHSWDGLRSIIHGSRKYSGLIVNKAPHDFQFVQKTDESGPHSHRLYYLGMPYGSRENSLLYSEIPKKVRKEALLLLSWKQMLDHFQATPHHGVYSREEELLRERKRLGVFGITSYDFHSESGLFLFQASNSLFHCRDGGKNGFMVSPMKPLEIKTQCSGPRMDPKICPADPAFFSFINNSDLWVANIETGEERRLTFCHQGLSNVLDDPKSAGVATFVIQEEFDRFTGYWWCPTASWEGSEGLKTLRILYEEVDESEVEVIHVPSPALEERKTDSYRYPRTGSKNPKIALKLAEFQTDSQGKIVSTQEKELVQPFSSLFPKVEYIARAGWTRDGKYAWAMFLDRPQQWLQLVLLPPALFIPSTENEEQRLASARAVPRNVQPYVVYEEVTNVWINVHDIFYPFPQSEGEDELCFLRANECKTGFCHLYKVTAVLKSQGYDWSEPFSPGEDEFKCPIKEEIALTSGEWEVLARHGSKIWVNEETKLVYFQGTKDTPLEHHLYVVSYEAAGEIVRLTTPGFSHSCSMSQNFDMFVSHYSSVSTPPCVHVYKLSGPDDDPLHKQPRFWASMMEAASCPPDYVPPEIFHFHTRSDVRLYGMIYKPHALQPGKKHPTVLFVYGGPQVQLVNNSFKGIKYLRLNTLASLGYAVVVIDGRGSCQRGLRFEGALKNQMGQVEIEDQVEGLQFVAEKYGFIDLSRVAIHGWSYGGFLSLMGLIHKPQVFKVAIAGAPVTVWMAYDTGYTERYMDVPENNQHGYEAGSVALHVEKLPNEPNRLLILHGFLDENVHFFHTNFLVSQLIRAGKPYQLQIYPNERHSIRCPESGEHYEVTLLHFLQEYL

| Compound | half-life [1] [h] | bioavailability [2] [%] | AUC(0-inf) [3] [ng·h/mL] | inhibition [4] | inhibition [5] | clearance [6] [mL/min/kg] | inhibition (INH) [7] | Vd [8] [L/kg] | MRT inf [9] [h] |
| --- | --- | --- | --- | --- | --- | --- | --- | --- | --- |
| N#Cc1ccccc1Cn1c(N2CCC[C@@H](N)C2)nc2c(Br)c[nH]c2c1=O | 2 | 41 | – | – | – | – | – | – | – |
| CC#CCn1c(N2CCC[C@@H](N)C2)nc2ccn(Cc3nc(C)c4ccccc4n3)c2c1=O | 4.9 | 82.9 | 25300 | inactive | inactive | 16.7 | Not Active | 4 | 8.3 |
